Ecoli rRNA inh: inhibits bacterial ribosomal RNA function over humanized ribosomes. E. coli WT GFP vs humanized-ribosome RFP mutants, fluorescence, 24 h; active compounds read low; DMSO median 0, no signal -100. GFP signal change (wild-type ribosome), % (concentration not given with the values). actives 1.6% (n = 350,000). AID 720706;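 active = significant combined selectivity score with lowered wild-type GFP, culture density cut under 30%, mutant RFP and density less affected; inactive = any of these conditions unmet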
Cneo AK release: Cryptococcus neoformans lysis via adenylate kinase release. C. neoformans lysis, adenylate kinase release luminescence, 4 h; normalised: neutral wells 0, clomiphene wells 100. lysis activity, % at 15 µM. actives 0.2% (n = 360,000). AID 651654;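 active = mean lysis activity across replicates of at least 80%, whatever share of replicates individually reach that level; inactive = mean lysis activity below 80%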
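read-out = cell lysis signal | test system = log-phase Cryptococcus neoformans yeast cells | input = cells at 5 × 10^6 per mL | medium = fresh YPD growth medium | signal = luminescent adenylate kinase detection reagent | timing = 4 h at 37 °C static, read 1 h later | dosing = single dose | controls = Clomiphene as positive lysis control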
PGC1a acetyl inh: modulators of PGC1a acetylation | inhibition, % at 15.6 µM | actives 0.17% (n = 350,000) | U2OS PGC1a acetylation, AlphaScreen anti-acetyl-lysine; with virally co-expressed GCN5 acetyltransferase;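 active = every replicate shows inhibition of at least 40%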
FGF22 binding: shifts melting point of recombinant human FGF22. actives 1.5% (n = 340,000). recombinant FGF22 thermal shift, SYPRO orange fluorescence; percent of sucrose octasulfate shift, DMSO zero. Q9HCT0. activity (Tm shift, normalised), % at 9.99 µM;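 active = mean Tm shift, scaled 0 neutral to 100 positive control, at about 1.3% or above, every replicate too, limit read from the data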
Target sequence (Q9HCT0 whole entry, looked up): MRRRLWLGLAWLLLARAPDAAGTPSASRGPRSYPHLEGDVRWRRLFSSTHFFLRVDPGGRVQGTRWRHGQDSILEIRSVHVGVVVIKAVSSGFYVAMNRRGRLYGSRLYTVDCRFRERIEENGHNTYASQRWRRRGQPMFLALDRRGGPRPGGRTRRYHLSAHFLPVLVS
Vif inh: blocks HIV Vif function. AID 602346. actives 0.35% (n = 340,000). HEK293T cells, Vif self-association by quenched fluorescence, imaging, 24 h. inhibition, % at 7.49 µM; in the data active = inhibition above about 50%, passing the limit was not always enough
PglD inh: inhibitors of Campylobacter jejuni PglD acetyltransferase. actives 0.098% (n = 360,000). purified PglD enzyme, DTNB colorimetric CoA detection. inhibition, % at 12.5 µM. AID 602405; in the data active = inhibition above about 16%, passing the limit was not always enough
Of the large screens only hits and unclear results are named; the others gave an inactive call. Shown are actives, neighbours in structure and some others; about 2.9% of the full set was active somewhere.

CCn1c(/C=C/N(C(C)=O)c2ccccc2)[n+](CC)c2ccc(Cl)cc21	none (no result: PGC1a acetyl inh)
C[C@H](NC(=O)[C@H]1[C@H](CO)[C@H]2Cn3c(cccc3=O)[C@H]2N1CC1CC1)c1ccccc1	none (no result: PGC1a acetyl inh, Vif inh)
CC(C)NC(=O)N(C)C[C@@H]1OCCCC[C@H](C)Oc2ccc(NC(=O)Nc3ccc(F)cc3)cc2C(=O)N([C@@H](C)CO)C[C@H]1C	none (no result: Vif inh)
Cc1ccc(C(CC(=O)N2CCCC2)c2ccccc2)c(O)c1 (configuration not stated)	Ecoli rRNA inh -26
Cc1ccc(S(=O)(=O)N[C@H]2CC[C@H](CCNC(=O)c3ccc4c(c3)OCO4)O[C@@H]2CO)cc1	none (no result: Vif inh)
Cc1ccc(C)c(C(=O)COC(=O)C(C)N2C(=O)C3C4CCC(C4)C3C2=O)c1 (configuration not stated)	Ecoli rRNA inh -29 (no result: PGC1a acetyl inh)
CC(C)[C@H](NC(=O)c1ccccc1Cl)C(=O)Nc1nc(-c2ccccn2)cs1	Ecoli rRNA inh -28.7
CC(C)CCN1CCN(Cc2cccs2)CC1CCO (configuration not stated)	FGF22 binding 43.1 (no result: PGC1a acetyl inh)
CCCc1cc(=O)[nH]c(SCC(=O)Nc2ccc(C)c(S(=O)(=O)N3CCCCC3)c2)n1	none
CCC(=O)N1[C@H](CN(C)C(C)=O)[C@@H](c2ccc(C3=CCCCC3)cc2)[C@@H]1CO	Cneo AK release 111 (no result: FGF22 binding, Vif inh)
O=C(C[C@@H]1C=C[C@@H](NC(=O)c2ccc3c(c2)OCO3)[C@@H](CO)O1)NCc1ccc(Cl)cc1	none (no result: Vif inh)
O=C(CCCCCn1c(=S)[nH]c2ccc(N3CCOCC3)cc2c1=O)NCc1ccccc1Cl	Vif inh active
O=C(COc1cccc(F)c1)Nc1nc(-c2ccccn2)cs1	FGF22 binding 43.7 (no result: PGC1a acetyl inh)
COc1ccc(C(=O)NCc2nnc(SCC(=O)N3CCC(C)CC3)o2)cc1	FGF22 binding 44 (no result: Cneo AK release, PGC1a acetyl inh, PglD inh)
C[C@H]1CN([C@@H](C)CO)C(=O)c2cc(-c3ccccc3)cnc2O[C@@H]1CN(C)C(=O)c1ccccn1	Cneo AK release 105.2 (no result: Vif inh)
CO[C@H]1CN(C)C(=O)c2cc(NS(=O)(=O)c3cn(C)cn3)ccc2OC[C@@H](C)N(Cc2cccc(F)c2)C[C@H]1C	none (no result: Vif inh)
O=C(N/N=C/c1c[nH]c2ccccc12)c1cc(-c2ccccc2)n[nH]1	Ecoli rRNA inh -34
COCC(=O)N(C)C[C@H]1Oc2ncc(C#CCC3CCCC3)cc2C(=O)N([C@H](C)CO)C[C@H]1C	none (no result: Vif inh)
CCCN(C)C[C@@H]1Oc2cc(-c3ccccc3C)ccc2S(=O)(=O)N([C@H](C)CO)C[C@@H]1C	none (no result: Vif inh)
COc1cc(OC)cc(C(=O)NC(=S)N2CCCCCC2)c1	Ecoli rRNA inh -31 (no result: Cneo AK release, PGC1a acetyl inh, PglD inh)
CC(=O)Nc1cccc(-n2nnc(SCC(=O)c3ccccc3)n2)c1	Ecoli rRNA inh -36 (no result: Cneo AK release, PglD inh)
O=C(C[C@@H]1CC[C@@H]2[C@H](COC[C@H](O)CN2S(=O)(=O)c2ccc(Oc3ccccc3)cc2)O1)NC1CCC1	Cneo AK release 95 (no result: Vif inh)
COc1cc(OC)c(S(=O)(=O)NC(C)C)cc1S(=O)(=O)NC(C)C	FGF22 binding 43 (no result: Cneo AK release, PglD inh)
COC(=O)c1ccc(Cc2ccc(C(=O)OC)o2)o1	none (no result: FGF22 binding)
O=C(NCc1ccccc1C(F)(F)F)c1cccc2c1C(=O)c1ccc(N3CCC(N4CCCCC4)CC3)cc1S2(=O)=O	Vif inh 75
C[C@H](CO)N1C[C@H](C)[C@H](CN(C)C(=O)Nc2ccc(F)cc2)OCCCC[C@H](C)Oc2ccc(NC(=O)Nc3ccccc3)cc2C1=O	none (no result: Vif inh)
CCC(CO)n1c(=S)[nH]c2cc(OC)c(OC)cc2c1=O (configuration not stated)	Ecoli rRNA inh -22 (no result: PGC1a acetyl inh)
CCCNC(=O)c1cc(C2CCCCN2C(=O)c2ccc3ccccc3c2)on1 (configuration not stated)	none
CCN(Cc1cnn(C)c1)C(=O)c1ccc(OC2CCN(S(=O)(=O)N(C)C)CC2)cc1	FGF22 binding 43.7 (no result: Cneo AK release, PglD inh)
CN(C)C(=O)C[C@H]1C[C@H]2c3cc(NC(=O)C4CCOCC4)ccc3O[C@H]2[C@H](CO)O1	none (no result: Vif inh)
